Reference: PMC11382098 (RSC Advances, 2024)

System: human non-small-cell lung cancer cells (A549)
Assay: In vitro cytotoxicity
Format: cell-based
Details: not given
Procedure, shortened: (§1)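 Cells grown in DMEM with 10% FBS, penicillin/streptomycin, L-glutamine and 1 mM sodium pyruvate at 37 °C, 5% CO2. Seeded at 3 × 10^3 cells/well for 24 h, then exposed 72 h to test compound at 6.25, 12.5, 25, 50 and 100 μM; 5-FU as positive control. MTT 0.5 mg mL−1 for 3 h at 37 °C; formazan dissolved in DMSO, read at A570. Untreated cells set as 100% viability; IC50 given as mean ±SD, n = 3.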

Structure (SMILES) | Cytotoxic activity against A549 cells (in words)
COc1ccc(/C=C/c2nc3ccc(Br)cc3nc2/C=C/c2ccc(OC)cc2)cc1 [Compound 4l, 6-Bromo-2,3-bis[(E)-4-methoxystyryl]quinoxaline] | exhibited cytotoxic activities
Brc1ccc2nc(/C=C/c3ccco3)c(/C=C/c3ccco3)nc2c1 [Compound 4a, 6-Bromo-2,3-bis[(E)-2-(furan-2-yl)vinyl]quinoxaline] | exhibited cytotoxic activities
O=[N+]([O-])c1ccc2nc(/C=C/c3cccc(Cl)c3)c(/C=C/c3cccc(Cl)c3)nc2c1 [Compound 5g, 2,3-Bis[(E)-3-chlorostyryl]-6-nitroquinoxaline] | exhibited cytotoxic activities
Brc1ccc2nc(/C=C/c3cccs3)c(/C=C/c3cccs3)nc2c1 [Compound 4b, 6-Bromo-2,3-bis[(E)-2-(thiophen-2-yl)vinyl]quinoxaline] | exhibited cytotoxic activities
Clc1cccc(/C=C/c2nc3ccc(Br)cc3nc2/C=C/c2cccc(Cl)c2)c1 [Compound 4g, 6-Bromo-2,3-bis[(E)-3-chlorostyryl]quinoxaline] | exhibited cytotoxic activities
COc1ccccc1/C=C/c1nc2ccc(Br)cc2nc1/C=C/c1ccccc1OC [Compound 4e, 6-Bromo-2,3-bis[(E)-2-methoxystyryl]quinoxaline] | exhibited cytotoxic activities

System: Hs68 (human foreskin fibroblast) cells
Assay: In vitro cytotoxicity
Format: cell-based
Details: Hs68, read-out: IC50 (concentration necessary for 50% inhibition), Hs68 cells
Procedure, shortened: as §1

Structure (SMILES) | IC50
O=c1[nH]cc(F)c(=O)[nH]1 [5-FU, 5-Fluorouracil] | 3.08 ± 0.4 µM

System: not listed separately
Assay: Solubility observation
Format: physicochemical
Details: compounds with two nitro groups

Solubility (in words) | Structure (SMILES)
reduced the solubility | O=[N+]([O-])c1ccc(/C=C/c2nc3ccc(Br)cc3nc2/C=C/c2ccc([N+](=O)[O-])cc2)cc1 [Compound 4k, 6-Bromo-2,3-bis[(E)-4-nitrostyryl]quinoxaline]
reduced the solubility | O=[N+]([O-])c1cccc(/C=C/c2nc3ccc(Br)cc3nc2/C=C/c2cccc([N+](=O)[O-])c2)c1 [Compound 4f, 6-Bromo-2,3-bis[(E)-3-nitrostyryl]quinoxaline]
reduced the solubility | O=[N+]([O-])c1cccc(/C=C/c2nc3ccc([N+](=O)[O-])cc3nc2/C=C/c2cccc([N+](=O)[O-])c2)c1 [Compound 5f, 6-Nitro-2,3-bis[(E)-3-nitrostyryl]quinoxaline]
reduced the solubility | O=[N+]([O-])c1ccc(/C=C/c2nc3ccc([N+](=O)[O-])cc3nc2/C=C/c2ccc([N+](=O)[O-])cc2)cc1 [Compound 5k, 6-Nitro-2,3-bis[(E)-4-nitrostyryl]quinoxaline]
